From PubChem BioAssay
Not all results are given here.
Apaf1 activ = activators of human Apaf-1 apoptosome, primary screen, biochemical, DEVD-Rh110 fluorescence, uHTS. hit rate 0.31% among 330,000. Apaf-1 apoptosome caspase-3 activation; stronger effect = lower value. Apoptotic protease-activating factor 1 (Homo sapiens), O14727. activity change, negative = activation, % at 20 µM;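 active = activity change at or below -40% at 20 µM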
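Schedule: 30 min preincubation, 50 min reaction, room temperature / System: biochemical Apaf-1 apoptosome reconstitution / Medium: 20 mM HEPES pH 7.5 with CHAPS, BSA / Evaluation: Caspase-3 cleavage activity downstream of Apaf-1 activation / Detection: Caspase-3-released Rh110 fluorescence, 540 nm emission, 480 nm excitation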
Rh110 interf act = Rh110 fluorescence interference by putative Apaf-1 activators, confirmation, artefact control for Apaf-1 activator project, biochemical, 20 µM. quenched caspase reaction, Ex480/Em540. 980 tested, under 10 active. fluorescence interference (activity change), % at 20 µM, hits read low. shares compounds with Apaf1 activ. AID 504616, 2011;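 active = mean activity change at or below -40% when tested at 20 µM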
Apaf-1 act conf = Apaf-1 activators, single-dose retest, confirmation, biochemical, fluorescence, DEVD-Rh110, 20 µM. shares compounds with Apaf1 activ. reconstituted apoptosome caspase-3 activity; stronger effect = lower value. activity change, negative = activation, % at 20 µM. hit rate 5% among 980. AID 504617, 2011;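 active = mean activity change at or below -40%, meaning activation of 40% or more, at 20 µM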
Starred values were filed as active, the others as inactive; x = no result given.

SMILES	Apaf1 activ	Rh110 interf act	Apaf-1 act conf
Cc1cccc(NC2=C(NCCO)C(=O)c3ccccc3C2=O)c1	56	x	x
O=C1C2C3C=CC(CC3)C2C(=O)N1c1cccc(C(F)(F)F)c1 (stereo not given)	-120*	16	20
CC(C)(C)CC(C)(C)c1ccc(OCCOCC[N+](C)(C)Cc2ccccc2)cc1	82	x	x
O=C(O)c1cccc(NC2=C(n3nnc4ccccc43)C(=O)c3ccccc3C2=O)c1	58	x	x
O=C(NC1CC1)c1cc2ccccc2o1	-363*	1	-1
Cc1cc2nc3ccc(N(C)C)cc3nc2cc1N	90	x	x
CCCNS(=O)(=O)c1ccc(CCC(=O)N2CCCCC2)cc1	-511*	-2	8
Nc1ccc(N)c(C(=O)O)c1	67	x	x
CCn1c(=O)c2cc(C(=O)N(C)c3cc(C)ccc3OC)sc2c2ccccc21	53	x	x
OC(c1ccccc1)c1cccnc1 (stereo not given)	-54*	-7	9
Cc1cccc(C)c1NC(=O)c1sc(Cl)nc1C	-201*	10	11
CN(C)CCOc1ccc(-c2c(-c3ccccc3)sc3ccccc23)cc1	77	x	x
CCC(C)Sc1ccc(-c2nc3ccc(C)cn3c2NC2CCCCC2)cc1 (stereo not given)	41	x	x
COc1ccc(C[C@H]2CN3C(=NC[C@@H]3C(C)C)N2C[C@H](C)NC(=O)c2ccc(C)c(Br)c2)cc1	48	x	x
O=C(CNc1cccc2ccccc12)N/N=C/C(Br)=C/c1ccccc1	65	x	x
CN1CCCC1CCNc1ccc2sc3ccccc3c(=O)c2c1 (stereo not given)	44	x	x
O=C(CSc1nnc(-c2ccncc2)n1CCc1ccccc1)N1CCCC1	-263*	5	15
COc1ccc(N)c2c1OCCC2=O	87	x	x
CCc1nn(CCCC(=O)NCc2ccccc2Br)c(=O)c2cc3occc3n12	46	x	x
CCc1ccc(S(=O)(=O)/N=C2\C=C(NS(=O)(=O)c3ccccc3)C(=O)c3ccccc32)cc1	57	x	x
COc1cccc(-c2sc3cc(OC)c(OC)cc3c2-c2ccc(OCCN3CCCCC3)cc2)c1	66	x	x
COc1cc(N)c(Cc2nccc3cc(OC)c(OC)cc23)cc1OC	47	x	x
CCOC(=O)N1CCN(c2cc(NCCC(=O)O)c3c4c(onc24)-c2ccccc2C3=O)CC1	75	x	x
Cn1c(SCC(=O)Nc2ccc3nc(SCC(=O)N4CCCC4)sc3c2)nnc1-c1ccccc1	66	x	x
CC(C)Cc1nnc(NC(=O)C2CSC3(C)CCC(=O)N23)s1 (stereo not given)	-83*	6	13
SMILES	Apaf1 activ	Rh110 interf act	Apaf-1 act conf
CCOC(=O)Nc1sc2c(c1C#N)CCCC2	-62*	-4	10
CC(=O)N(C1=C(N2CCOCC2)C(=O)c2ccccc2C1=O)c1ccc(C(=O)O)cc1	59	x	x
CN1CCN(c2ccc(S(=O)(=O)N3CCCCC3)cc2NC(=O)/C=C/c2ccc(Cl)c([N+](=O)[O-])c2)CC1	51	x	x
N#Cc1c(NC(=O)c2ccc(Br)o2)n(-c2ccccc2)c2nc3ccccc3nc12	96	x	x
Cc1noc(NS(=O)(=O)c2ccc(N/C=C\C(=O)c3ccc(F)cc3)cc2)c1C	-111*	-3	21
Cc1cc(N)ccc1N1CCCC1	65	x	x
Cn1nccc1C(=O)N1CCN(C23CC4CC(CC(C4)C2)C3)CC1	-56*	10	17
C#CCOCCOCCOCCNc1nc(N2CCN(C(=O)CCCCCCCCCCNC(=O)[C@H](CO)n3cc(CCCCCN)nn3)CC2)nc(N2CCN(C(=O)CCCCCCCCCCNC(=O)[C@H](CCCN=C(N)N)n3cc(C[C@@H](C)CC)nn3)CC2)n1	61	x	x
CC(=O)c1c(C)[nH]c(C(=O)CSc2ccc(F)cc2)c1C	-213*	5	5
CC(=O)N1CCN(C2=Nc3cccc4cccc2c34)CC1	80	x	x
CC(C)=CCC1=C(OCC(=O)O)C(=O)c2ccccc2C1=O	95	x	x
O=C(NCCCN1CCc2ccccc2C1)C1CCN(c2nnc(-n3cccc3)s2)CC1	51	x	x
Clc1nc(Nc2ccc(N3CCOCC3)cc2)c2ccccc2n1	-393*	6	6
N#C/C(=C/c1ccc(N2CCOCC2)o1)c1ccc(Br)cc1	-109*	-2	19
CCC(COC(=O)c1ccccc1)Oc1cc(NCc2ccccc2)c2ncn(C(C)C)c2c1 (stereo not given)	69	x	x
CCc1ccc(S(=O)(=O)/N=C2\C=C(Nc3ccc(O)cc3)C(=O)c3ccccc32)cc1	95	x	x
CCCCCCCNC(=O)C1(CC2CC(c3cccc(Br)c3)=NO2)CCNCC1 (stereo not given)	46	x	x
O=C(Nc1ccc(OC(F)F)c(Cl)c1)[C@@H]1CCCN1C(=O)c1cccs1	92	x	x
Oc1c(Br)cc(Br)cc1CNc1cccc2cccnc12	92	x	x
COc1cccc(/C=N/NC(=O)CCn2nnc3ccccc32)c1	-70*	1	6
O=C(CSc1ccc(-c2ccc3c(c2)OCO3)nn1)Nc1nccs1	-45*	9	12
O=C(N/N=C/c1[nH]c2ccccc2c1Cl)c1cccc(Br)c1	-72*	12	11
Cn1c(SCC(=O)n2c3c(c4ccccc42)CCCC3)nnc1-c1ccccc1	43	x	x
COC(=O)c1ccccc1NC(=O)CN1C(=O)CSC1=O	-48*	-6	8
O=C(COC(=O)c1ccccc1Sc1ccc(C(F)(F)F)cc1[N+](=O)[O-])NC(=O)NC1CCCC1	40	x	x
CC(=O)c1cc(O)c2ccccc2c1O	58	x	x
CCCCCc1cc(=O)oc2c(C(CCN3CCCCC3)c3ccc4c(c3)OCO4)c(OC)cc(OC)c12 (stereo not given)	66	x	x
O=C1C(Cl)=C(N2CCCCC2)C(=O)C(Cl)=C1c1cnc(N2CCCCC2)s1	48	x	x
